Assay results taken from ChEMBL document CHEMBL3352189 (J Med Chem, 2014).

Columns and labels:
[1] = test system: Venezuelan equine encephalitis virus; assay: Antiviral activity against Venezuelan equine encephalitis virus TC83 infected in Vero 76 cells assessed as reduction in virus-induced cytopathic effect after 2 days by Celltiter-Glo reagent based assay; assay type: functional, organism-based; conditions: TC83, Vero 76, 48 h
[2] = Cytotoxicity against african green monkey Vero 76 cells after 3 days by Celltiter-Glo reagent based assay; assay type: cell-based; conditions: chlorocebus sabaeus, vero 76, 72 h
Procedure, shortened: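 Vero 76 cells were seeded overnight at 12 000/well and given an 8-point 2-fold compound series (20 mM DMSO stock) in EMEM/10% FBS with no virus. Viability was read by CellTiter-Glo after 3 days relative to untreated cells. Run in duplicate; CC50 from a four-parameter logistic or sigmoidal fit.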

[3] = Selectivity index, ratio of CC50 for african green monkey Vero 76 cells to EC50 for Venezuelan equine encephalitis virus TC83; assay type: toxicity, cell-based; conditions: read-out: Ratio CC50/EC50

Row | SMILES | EC50 [1] [µM] | CC50 [2] [µM] | selectivity ratio [3]
1 | CN1CCN(C)/C(=N/c2cc(F)c(C#N)cc2C(=O)Nc2ccccc2)C1 | 0.4 | > 50 | > 125
2 | O=c1c2cc([N+](=O)[O-])ccc2nc(C2CCNCC2)n1-c1ccccc1 | 3.6 | > 50 | > 13.9
3 | CCN1CCN(Cc2nc3ccc(S(=O)(=O)O)cc3c(=O)n2-c2ccccc2)CC1 | > 25 | > 50 | 
4 | CN1CCN(C)/C(=N/c2ccc(C#N)cc2C(=O)Nc2cccc(F)c2)C1 | 0.8 | > 50 | > 62.5
5 | COc1ccccc1NC(=O)c1cc([N+](=O)[O-])ccc1/N=C1\CN(C)CCN1C | 33.7 | > 50 | > 1.5
6 | O=c1c2cc([N+](=O)[O-])ccc2nc(CN2CCN(c3ccccc3)CC2)n1-c1ccccc1F | > 25 | > 50 | 
7 | O=C1CN(Cc2nc3ccc([N+](=O)[O-])cc3c(=O)n2-c2ccccc2F)CCN1 | > 25 | > 50 | 
8 | CN(C)c1cccc(-n2c(CN3CCNCC3)nc3ccc([N+](=O)[O-])cc3c2=O)c1 | > 25 | > 50 | 
9 | CNCCCN(C)Cc1nc2ccc([N+](=O)[O-])cc2c(=O)n1-c1ccccc1 | 0.6 | > 50 | > 83.3
10 | CCN1CCN(Cc2nc3ccccc3c(=O)n2-c2ccccc2F)CC1 | > 25 | > 50 | 
11 | CN1CCN(C)/C(=N/c2ccc(C#N)cc2C(=O)Nc2ccccc2F)C1 | 3.7 | > 50 | > 13.5
12 | CN1CCN(C)/C(=N/c2ccc([N+](=O)[O-])cc2C(=O)NCc2ccccc2)C1 | 3.7 | > 50 | > 13.5
13 | COc1ccccc1-n1c(CN2CCNCC2)nc2ccc([N+](=O)[O-])cc2c1=O | > 25 | > 50 | 
14 | O=c1c2cc([N+](=O)[O-])ccc2nc(CN2CCNCC2)n1-c1ccccc1 | 0.2 | > 50 | > 250
15 | CCN1CCN(Cc2nc3ccc(C#N)cc3c(=O)n2-c2ccccc2)CC1 | 1.1 | > 50 | > 45.5
16 | CCN1CCN(Cc2nc3ccc([N+](=O)[O-])cc3c(=O)n2-c2cccc(F)c2)CC1 | 0.4 | > 50 | > 125
17 | CN1CCN(C)/C(=N/c2cc(Cl)c(C#N)cc2C(=O)Nc2ccccc2)C1 | 0.1 | > 50 | > 500
18 | CCN1CCN(Cc2nc3ccc([N+](=O)[O-])cc3c(=O)n2C(C)C)CC1 | > 25 | > 50 | 
19 | CCN1CCN(Cc2nc3ccc(-c4ccccn4)cc3c(=O)n2-c2ccccc2)CC1 | > 25 | > 50 | 
20 | COc1cccc(-n2c(CN3CCNCC3)nc3ccc([N+](=O)[O-])cc3c2=O)c1 | 5.1 | > 50 | > 9.8
21 | CN1CCN(C)/C(=N/c2ccc([N+](=O)[O-])cc2C(=O)Nc2ccc(F)cc2)C1 | 0.09 | > 50 | > 556
22 | CN1CCN(C)/C(=N/c2ccc(C(F)(F)F)cc2C(=O)Nc2ccccc2)C1 | 22.3 | > 50 | > 2.2
23 | CCN1CCN(Cc2nc3ccc(I)cc3c(=O)n2-c2ccccc2)CC1 | 17.1 | > 50 | > 2.9
24 | O=c1c2cc([N+](=O)[O-])ccc2nc(CN2CCCCC2)n1-c1ccccc1F | 4.7 | > 50 | > 10.6
25 | CN1CCN(C)/C(=N/c2ccc([N+](=O)[O-])cc2C(=O)Nc2cccc(F)c2)C1 | 0.1 | > 50 | > 500
26 | CCN1CCN(Cc2nc3ccc([N+](=O)[O-])cc3c(=O)n2Cc2ccccc2)CC1 | > 25 | > 50 | 
27 | O=c1c2cc([N+](=O)[O-])ccc2nc(CN2CCCNCC2)n1-c1ccccc1 | 0.9 | > 50 | > 55.6
28 | COC(=O)c1ccc(/N=C2\CN(C)CCN2C)c(C(=O)Nc2ccccc2)c1 | 2 | > 50 | > 25

Row | SMILES | EC50 [1] [µM] | CC50 [2] [µM] | selectivity ratio [3]
29 | CCN1CCN(C)C/C1=N\c1ccc([N+](=O)[O-])cc1C(=O)Nc1ccccc1 | 0.05 | > 50 | > 1000
30 | CN1CCN(C)/C(=N/c2ccc([N+](=O)[O-])cc2C(=O)Nc2ccccc2F)C1 | 0.2 | > 50 | > 250
31 | CCN1CCN(Cc2nc3ccc(-c4cccnc4)cc3c(=O)n2-c2ccccc2)CC1 | > 25 | > 50 | 
32 | COc1ccc(-n2c(CN3CCNCC3)nc3ccc([N+](=O)[O-])cc3c2=O)cc1 | 0.2 | > 50 | > 250
33 | CC(C)N1CCN(Cc2nc3ccc([N+](=O)[O-])cc3c(=O)n2-c2ccccc2F)CC1 | 4.4 | > 50 | > 11.4
34 | CN1CCN(C)/C(=N/c2ccc(C#N)cc2C(=O)Nc2ccccc2)C1 | 0.4 | > 50 | > 125
35 | O=c1c2cc([N+](=O)[O-])ccc2nc(CN2CCOCC2)n1-c1ccccc1F | 8.7 | > 50 | > 5.7
36 | CN1CCN(C)/C(=N/c2cc(F)c(F)cc2C(=O)Nc2ccccc2)C1 | 4.4 | > 50 | > 11.4
37 | O=c1c2cc([N+](=O)[O-])ccc2nc(CN2CCNCC2)n1-c1ccsc1 | 1.4 | > 50 | > 35.7
38 | CN(C)c1ccc(-n2c(CN3CCNCC3)nc3ccc([N+](=O)[O-])cc3c2=O)cc1 | > 25 | > 50 | 
39 | O=c1c2cc([N+](=O)[O-])ccc2nc(CN2CCCNC2)n1-c1ccccc1 | 1.1 | > 50 | > 45.5
40 | CCN1CCN(Cc2nc3ccc([N+](=O)[O-])cc3c(=O)n2-c2ccccc2)CC1 | 0.3 | > 50 | > 167
41 | CN1CCN(C)/C(=N/c2cc([N+](=O)[O-])ccc2C(=O)Nc2ccccc2)C1 | 8.4 | > 50 | > 6
42 | CC(C)NC(=O)c1cc([N+](=O)[O-])ccc1/N=C1\CN(C)CCN1C | > 25 | > 50 | 
43 | CN1CCN(C)/C(=N/c2ccc(F)cc2C(=O)Nc2ccccc2)C1 | 6.4 | > 50 | > 7.8
44 | CCN1CCN(Cc2nc3ccc(-c4nnn[nH]4)cc3c(=O)n2-c2ccccc2)CC1 | > 25 | > 50 | 
45 | CN1CCN(C)/C(=N/c2ccccc2C(=O)Nc2ccccc2)C1 | > 25 | > 50 | 
46 | CCN1CCN(Cc2nc3ccc(C(=O)O)cc3c(=O)n2-c2ccccc2)CC1 | > 25 | > 50 | 
47 | CCN1CCN(Cc2nc3ccc(C(F)(F)F)cc3c(=O)n2-c2ccccc2F)CC1 | > 25 | > 50 | 
48 | CN1CCN(C)/C(=N/c2ccc([N+](=O)[O-])cc2C(=O)Nc2ccsc2)C1 | 0.5 | > 50 | 100
49 | CCN1CCN(Cc2nc3ccc(C(=O)N(C)C)cc3c(=O)n2-c2ccccc2)CC1 | > 25 | > 50 | 
50 | CCN1CCN(Cc2nc3ccc([N+](=O)[O-])cc3c(=O)n2C)CC1 | > 25 | > 50 | 
51 | CCN1CCN(Cc2nc3ccc(C(N)=O)cc3c(=O)n2-c2ccccc2)CC1 | > 25 | > 50 | 
52 | CCN1CCN(Cc2nc3ccc([N+](=O)[O-])cc3c(=O)[nH]2)CC1 | > 25 | > 50 | 
53 | O=c1c2cc([N+](=O)[O-])ccc2nc(CN2CCNCC2)n1-c1ccccc1F | 0.2 | > 50 | > 250
54 | CN1CCN(C)/C(=N/c2cc(F)ccc2C(=O)Nc2ccccc2)C1 | > 25 | > 50 | 
55 | CCN1CCN(c2nc3ccc([N+](=O)[O-])cc3c(=O)n2-c2ccccc2)CC1 | > 25 | > 50 | 
